From publication PMC11406440 (Food and chemical toxicology : an international journal …, 2024)

Experiments:
B6C3F1 mice = test: Serum chemistries after 28-day dermal exposure; format: in vivo; details: 28 days
Outline: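 After 28 daily ear applications (25 μl/ear; acetone or 1.25, 2.5, 5% w/v), blood was taken by cardiac puncture about 24 h post-dose. Serum was separated by centrifugation and frozen at −20 °C, then run on a Catalyst DX chemistry analyzer for ALKP, BUN, glucose, cholesterol and ALT. There were 4–5 mice/group, with one-way ANOVA and Dunnett's post-test versus vehicle.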

spleen = test: Spleen gene expression; format: in vivo, B6C3F1 mice; details: PFHxS dermal, 28 days
Outline: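 Spleens came from female B6C3F1 mice given acetone vehicle or test compound (1.25–5% w/v, 25 μl/ear, both ears) daily for 28 days and necropsied about 24 h after the last dose. Gene expression was measured by qPCR and expressed as mean fold change relative to vehicle, with 5 mice/group. Significance used one-way ANOVA with Dunnett's or Kruskal-Wallis with Dunn's post-test.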

[1] = 28 days of 20 mg/kg/d oral gavage, female mice; ref Narizzano et al., 2021; cited from earlier work

For `O=S(=O)(O)C(F)(F)C(F)(F)C(F)(F)C(F)(F)C(F)(F)C(F)(F)F` [PFHxS, Perfluorohexane sulfonic acid], the “Serum ALT fold increase” value (B6C3F1 mice; 1.25% PFHxS dermal) was 3.66 fold, the “Serum ALKP fold increase” value (B6C3F1 mice; 2.5% PFHxS dermal) was 2.11 fold and the “Serum ALT fold increase” value (B6C3F1 mice; 2.5% PFHxS dermal) was 2.9 fold. The “Serum BUN change” value (B6C3F1 mice; 2.5 and 5% PFHxS dermal) was “decreased”, the Serum cholesterol change (B6C3F1 mice; 2.5 and 5% PFHxS dermal) was “decreased” and the “Serum ALKP fold increase” value (B6C3F1 mice; 5% PFHxS dermal) was 2.61 fold. For the same compound, the “Serum ALKP increase” value (B6C3F1 mice; 5% PFHxS dermal) was 161%, the “Serum ALT fold increase” value (B6C3F1 mice; 5% PFHxS dermal) was 4.6 fold and the “Serum ALT increase” value (B6C3F1 mice; 5% PFHxS dermal) was 360%. The Serum cholesterol decrease (B6C3F1 mice; 5% PFHxS dermal) was 43%, the Serum glucose decrease (B6C3F1 mice; 5% PFHxS dermal) was 58% and the “Serum urea nitrogen (BUN) decrease” value (B6C3F1 mice; 5% PFHxS dermal) was 34%. For the same compound, the Serum glucose change (B6C3F1 mice; all three PFHxS concentrations (1.25, 2.5, 5%)) was “decreased”, the “Spleen Abcg1 gene expression” value (spleen) was “increased” and the “Spleen Chac1 gene expression” value (spleen) was “increased”. The “Spleen Crim1 gene expression” value (spleen) was “increased”, the “Spleen Ctse gene expression” value (spleen) was “decrease” and the “Spleen Fbxo38 gene expression” value (spleen) was “increased”. The “Spleen Id1 gene expression” value (spleen) was “increased”, the “Spleen Il-10 gene expression” value (spleen) was “increased” and the “Spleen Tlr5 gene expression” value (spleen) was “increased”. The “Spleen Tlr6 gene expression” value (spleen) was “increased”, the “Spleen Tlr7 gene expression” value (spleen) was “increased” and the “Spleen Tlr8 gene expression” value (spleen) was “increased”. The Serum level [1] was 35000 ng/mL.
